Data set [1] relates to Clostridioides difficile. The data set is described as follows: Antibacterial activity against Clostridium difficile ATCC 700057 incubated for 48 hrs by CLSI method. It is filed as functional. The settings on record: ATCC 700057, 48 h. The procedure, abridged: (§1)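 Broth microdilution per CLSI anaerobe method in pre-reduced (2-4 h) Brucella broth with haemin and vitamin K, 35 °C anaerobically for 48 h. Compounds from 5 mg/mL DMSO stocks, twofold dilutions in water mixed with double-strength broth; final 0.25–128 μg/mL. […] Triplicate; modal MIC read visually as lowest concentration inhibiting growth.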

In data set [2] the test system is Staphylococcus aureus. Description: Antimicrobial activity against glycopeptide intermediate susceptible/methicillin-resistant Staphylococcus aureus NRS1 incubated for 18 hrs by CLSI method. The settings on record: NRS1, 18 h. It counts as functional.
Data set [3] relates to Streptococcus pneumoniae. Description: Antibacterial activity against Streptococcus pneumoniae ATCC 49619 incubated for 24 hrs by CLSI method. It counts as functional. The settings on record: ATCC 49619, 24 h. In outline: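 CLSI broth microdilution in MHB with 2.5% lysed horse blood, 5% CO2, 35 °C, 24 h. Compounds from 5 mg/mL DMSO stocks diluted in water plus double-strength broth; final 0.25–128 μg/mL. […] Triplicate; modal MIC read visually as lowest growth-inhibiting concentration.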

Data set [4] concerns Staphylococcus aureus. The data set is described as follows: Antimicrobial activity against glycopeptide intermediate susceptible Staphylococcus aureus NRS17 incubated for 18 hrs by CLSI method. It counts as functional. The settings on record: NRS17, 18 h.
The subject of data set [5] is Streptococcus pneumoniae. The data set is described as follows: Antibacterial activity against MDR Streptococcus pneumoniae ATCC 700677 incubated for 18 hrs by CLSI method. The note with it: ATCC 700677, 18 h. It is filed as functional.
Data set [6] has as its system Enterococcus faecalis. Description: Antimicrobial activity against vancomycin-resistant Enterococcus faecalis clinical isolate incubated for 18 hrs by CLSI method. It is filed as functional.
The subject of data set [7] is Clostridioides difficile. The data set is described as follows: Antibacterial activity against Clostridium difficile NSW132 RT027 incubated for 48 hrs by CLSI method. It counts as functional. The settings on record: NSW132 RT027, 48 h. In outline:
as §1

Data set [8] has as its system Staphylococcus aureus. The data set is described as follows: Antimicrobial activity against methicillin-resistant Staphylococcus aureus clinical isolate incubated for 18 hrs by CLSI method. It is filed as functional.
For data set [9], the system named is Staphylococcus aureus. The data set is described as follows: Antimicrobial activity against methicillin-resistant Staphylococcus aureus ATCC 43300 incubated for 18 hrs by CLSI method. It counts as functional. The note with it: ATCC 43300, 18 h.
The subject of data set [10] is Staphylococcus aureus. Description: Antimicrobial activity against methicillin-resistant Staphylococcus aureus clinical isolate with reduced daptomycin susceptibility incubated for 18 hrs by CLSI method. It is filed as functional.
Data set [11] deals with Staphylococcus aureus. The data set is described as follows: Antibacterial activity against methicillin-resistant Staphylococcus aureus NCTC 10442 incubated for 24 hrs by CLSI method. It is filed as functional. The note with it: NCTC 10442, 24 h. In outline: (§2)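 Broth microdilution per CLSI aerobic guidance in Mueller Hinton broth, ambient air, 35 °C for 24 h. DMSO stocks were diluted in water, then serially diluted with double-strength broth inoculum added, for final 0.25–128 μg/mL. […] MIC was read visually as the lowest concentration inhibiting growth; the modal value of triplicates was recorded.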

For data set [12], the system named is Staphylococcus aureus. Description: Antimicrobial activity against vancomycin resistant Staphylococcus aureus NARSA VRS10 incubated for 18 hrs by CLSI method. It counts as functional. The settings on record: NARSA VRS10, 18 h.
Data set [13] has as its system Staphylococcus aureus. Description: Antimicrobial activity against Staphylococcus aureus ATCC 29213 incubated for 24 hrs by CLSI method. It counts as functional. The note with it: ATCC 29213, 24 h. The procedure, abridged:
as §2

Data set [14] relates to Enterococcus faecalis. The data set is described as follows: Antibacterial activity against Enterococcus faecalis ATCC 29212 incubated for 24 hrs by CLSI method. It is filed as functional. The note with it: ATCC 29212, 24 h.
The subject of the next data set is Klebsiella pneumoniae. The data set is described as follows: Antibacterial activity against Klebsiella pneumoniae 700603 incubated for 18 hrs by CLSI method. It counts as functional. The settings on record: Klebsiella pneumoniae, 700603, 18 h. The procedure, abridged: (§3)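 Screen run by CO-ADD: mid-log cultures in cation-adjusted MHB, 5 × 10^5 CFU/mL, compounds at up to 32 μg/mL in 1:2 serial dilutions (8 steps), final DMSO ≤0.5%, duplicate. 37 °C for 18 h without shaking; OD600 read against media-only and untreated-bacteria references. MIC = lowest concentration giving ≥80% inhibition; colistin standard.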

Data set [15] in a line: Cytotoxicity against human HEK293 cells assessed as reduction in cell growth incubated for 20 hrs by resazurin dye-based fluorometric assay. The procedure, abridged:
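HEK293 cells, 5000 per well in DMEM + 10% FBS, exposed to compounds (top 32 μg/mL, 1:2 serial dilution ×8, ≤0.5% DMSO, duplicate) for 20 h at 37 °C, 5% CO2. Resazurin added (2.3 μg/mL final), 3 h further; fluorescence ex 560/em 590 nm. CC50 from sigmoidal dose-response fit against log concentration; tamoxifen standard.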

For another data set, the system named is Escherichia coli. Description: Antibacterial activity against Escherichia coli ATCC 25922 incubated for 18 hrs by CLSI method. It counts as functional. The note with it: ATCC 25922, 18 h. In outline:
as §3

In data set [16] the test system is Staphylococcus aureus. Description: Antimicrobial activity against Staphylococcus aureus ATCC 43300 incubated for 18 hrs by CLSI method. The settings on record: ATCC 43300, 18 h. It counts as functional.
A short description of data set [17]: Haemolytic activity in sheep erythrocytes at 5 ug/ml incubated for 2 hrs under shaking condition relative to control. It counts as ADME, cell-based, Ovis aries, Erythrocyte. The note with it: read-out: Activity. The procedure, abridged: (§4)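 Compounds in PBS mixed with washed sheep erythrocytes (2% final) at 5 or 50 μg/mL, rocked 2 h at 37 °C, centrifuged; supernatant absorbance at 540 nm. PBS-only value subtracted, then expressed relative to water lysis (100%). Triplicate, means reported.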

Another data set has as its system Acinetobacter baumannii. The data set is described as follows: Antimicrobial activity against Acinetobacter baumannii ATCC 19606 incubated for 18 hrs by CLSI method. It is filed as functional. The settings on record: ATCC 19606 = CIP 70.34 = JCM 6841, 18 h. In outline: as §3
The subject of the next data set is Pseudomonas aeruginosa. Description: Antimicrobial activity against Pseudomonas aeruginosa ATCC 27853 incubated for 18 hrs by CLSI method. The settings on record: ATCC 27853, 18 h. It counts as functional. In outline: as §3
The nature of data set [18]: Haemolytic activity in sheep erythrocytes at 50 ug/ml incubated for 2 hrs under shaking condition relative to control. It is filed as ADME, cell-based, Ovis aries, Erythrocyte. The note with it: read-out: Activity. In outline:
as §4

Converted amounts (≈) assume the structure as drawn.

For orientation: MIC means the lowest concentration that inhibits growth of the organism. Read a low MIC as inhibition by little substance. Regarding `CN[C@H](CC(C)C)C(=O)N[C@H]1C(=O)N[C@@H](CC(N)=O)C(=O)N[C@H]2C(=O)N[C@H]3C(=O)N[C@H](C(=O)N[C@H](C(=O)O)c4cc(O)cc(O)c4-c4cc3ccc4O)[C@H](O)c3ccc(c(Cl)c3)Oc3cc2cc(c3O[C@@H]2O[C@H](CO)[C@@H](O)[C@H](O)[C@H]2O[C@H]2C[C@](C)(N)[C@H](O)[C@H](C)O2)Oc2ccc(cc2Cl)[C@H]1O` [VANCOMYCIN], the MIC was 0.5 µg/mL (≈ 0.345 µM) against Clostridioides difficile [1]; 8 µg/mL (≈ 5.52 µM) in the data set with Staphylococcus aureus [2]; 1 µg/mL (≈ 0.69 µM) with Streptococcus pneumoniae [3]; 8 µg/mL (≈ 5.52 µM) in the data set with Staphylococcus aureus [4]; 1 to 2 µg/mL (≈ 0.69 to 1.38 µM) in the data set with Streptococcus pneumoniae [5]; more than 32 µg/mL in the data set on Enterococcus faecalis [6]. Besides, in the data set on Clostridioides difficile [7], it took 0.5 µg/mL (≈ 0.345 µM) to inhibit growth (MIC).
For the compound `CC(C)CCOc1ccc2ccccc2c1-c1c(OCc2cn(C[C@@H](CCCCN)NC(=O)Cc3ccc4c(c3)OCO4)nn2)ccc2ccccc12.Cl`, the MIC in the data set on Clostridioides difficile [1] is 32 µg/mL; against Staphylococcus aureus [8] it was more than 32 µg/mL; with Staphylococcus aureus [2], 8 to 16 µg/mL; against Streptococcus pneumoniae [3] it was 16 µg/mL; in the data set on Staphylococcus aureus [9] it was 8 µg/mL; against Staphylococcus aureus [10], 8 µg/mL. Moreover, the MIC against Staphylococcus aureus [11] was 8 µg/mL; with Staphylococcus aureus [12], 8 to 16 µg/mL; against Staphylococcus aureus [13], 8 µg/mL; in the data set with Enterococcus faecalis [14], 8 µg/mL; in the data set on Staphylococcus aureus [4], 16 µg/mL; against Streptococcus pneumoniae [5] it was 8 to 16 µg/mL. The MIC against Enterococcus faecalis [6] stood at 4 µg/mL; with Clostridioides difficile [7] it was 32 µg/mL.
On to `CC(C)CCOc1ccc2ccccc2c1-c1c(OCc2cn(C[C@@H](CCCCN)NC(=O)[C@@H](CCCNC(=N)N)NC(=O)Cc3ccc4c(c3)OCO4)nn2)ccc2ccccc12.Cl.Cl`, for which the MIC was 8 µg/mL in the data set on Clostridioides difficile [1]; 4 µg/mL against Staphylococcus aureus [8]; 2 to 4 µg/mL against Staphylococcus aureus [2]; 4 µg/mL in the data set on Streptococcus pneumoniae [3]; 2 µg/mL against Staphylococcus aureus [9]; 4 µg/mL with Staphylococcus aureus [10]. Besides, the MIC was determined as 4 µg/mL against Staphylococcus aureus [11]; 4 µg/mL against Staphylococcus aureus [12]; 4 µg/mL in the data set on Staphylococcus aureus [13]; 4 µg/mL against Enterococcus faecalis [14]; 4 µg/mL in the data set with Staphylococcus aureus [4]; 2 µg/mL against Streptococcus pneumoniae [5]. The MIC in the data set with Enterococcus faecalis [6] turned out to be 2 µg/mL; against Clostridioides difficile [7], 32 µg/mL.
What is called CC50 is the concentration giving 50% cytotoxicity. `CC(C)CCOc1ccccc1-c1ccccc1OCc1cn(C[C@@H](CCCNC(=N)N)NC(=O)[C@@H](CCCCN)n2cc(CCc3ccccc3)nn2)nn1.Cl.Cl`: the MIC turned out to be 16 µg/mL with Clostridioides difficile [1]; 4 µg/mL with Streptococcus pneumoniae [3]; 4 µg/mL with Staphylococcus aureus [11]; 4 µg/mL in the data set on Staphylococcus aureus [13]; 8 µg/mL in the data set on Enterococcus faecalis [14]; 16 µg/mL against Klebsiella pneumoniae. The MIC stood at 4 µg/mL in the data set on Escherichia coli; 2 µg/mL against Staphylococcus aureus [16]; 16 µg/mL against Acinetobacter baumannii; 8 µg/mL against Pseudomonas aeruginosa; 16 µg/mL against Clostridioides difficile [7]. In addition, the CC50 at 20 h in [15] came out at 17.4 µg/mL. For the same compound, the hemolysis at 2 h, 5 ug/ml in [17] was determined as 1.7%. For the same compound, the hemolysis at 2 h, 50 ug/ml in data set [18] was 28.8%.

The record behind these values is ChEMBL document CHEMBL4390663, “Cationic biaryl 1,2,3-triazolyl peptidomimetic amphiphiles: synthesis, antibacterial evaluation and preliminary mechanism of action studies” (Eur J Med Chem, 2019).
